Here are results for one molecule from PMC3337761 (Drug Development and Industrial Pharmacy, 2010).

One series is described as follows: Solubility in solvents. The format is physicochemical.
Series [1] in a line: Pharmacokinetics in rhesus macaques. It is filed as in vivo, Rhesus Macaques (Macaca mulatta). The method, boiled down: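 Two rhesus macaques, fasted overnight with water allowed. Oral powder was mixed into a chocolate treat, with dose set by the amount eaten. After a 2-week washout, i.v. dosing used 5 mg/mL in 25% Cremophor EL/75% PBS. Ketamine 10 mg/kg i.m. for sampling. EDTA plasma taken pre-dose to 24 h, C18 SPE, then LC-ESI-MS (m/z 277; analogue internal standard; calibration 25 nM–2.5 µM). F = dose-normalised AUC po/iv.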

The mark [2] stands for this setting: male, rhesus monkey, plasma, iv, 5 mg/kg.
Where [3] appears, read: male, rhesus monkey, plasma, po, 50 mg/kg.

Each structure is given as a SMILES string. In brackets after ≈: the same amount, converted by molar mass.

With `Clc1ccccc1C(c1ccccc1)(c1ccccc1)n1cccn1` [TRAM-34, 1-[(2-chlorophenyl)-diphenylmethyl]-1H-pyrazole], in the series “Solubility in solvents” (ethanol, organic solvent or mixture), the solubility came to 4000 µg/mL (≈ 11.6 mM). For the same molecule, in “Solubility in solvents” (water), the solubility in water result is listed as “practically insoluble in water”. In addition, in series [1] (setting [2]), the AUC(0-t) worked out at 3.64 µM·h, the Vd was found to be 11.1 L/kg and the clearance is 53.3 mL/min/kg. Moreover, in series [1] (male, rhesus monkey, plasma, oral, 50 mg/kg), the bioavailability was found to be 0.3%. In series [1] (setting [3]), the exposure AUC(0-t) turned out to be 0.103 µM·h, the peak level (Cmax) was 22.5 nM and the Tmax is 2 h. Moreover, the Vd in series [1] (oral powder without enteric coating, 50 mg/kg, Rhesus Macaques) came out at 6.5 L/kg.
